Assay results: ChEMBL document CHEMBL4043283, “Discovery and Preclinical Development of IIIM-290, an Orally Active Potent Cyclin-Dependent Kinase Inhibitor” (J Med Chem, 2018)

Legend:
[1] = molecular target: CDK9/cyclin T1 (Homo sapiens) (UniProt O60563+P50750); assay: Inhibition of CDK9/cyclin T1 (unknown origin) at 0.5 uM using YSPTSPSYSPTSPSYSPTSPKKK as substrate after 30 mins in presence of [33P]-gamma-ATP by filter binding assay relative to control; type: protein-complex assay
HL-60 = assay: Growth inhibition of human HL60 cells at 10 uM after 48 hrs by MTT assay relative to control; type: functional; details: HL-60, 48 h, read-out: GI
Outline: (§1)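 Single-concentration primary screen at 10 μM by MTT assay. Cells were NCI-sourced cancer lines grown in appropriate medium at 37 °C, 95% humidity, 5% CO2. Growth inhibition is expressed relative to control.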

MIA PaCa-2 = assay: Growth inhibition of human MIAPaCa2 cells at 10 uM after 48 hrs by MTT assay relative to control; type: functional; details: MIA PaCa-2, 48 h, read-out: GI; outline: as §1
PC-3 = assay: Growth inhibition of human PC3 cells at 10 uM after 48 hrs by MTT assay relative to control; type: functional; details: PC-3, 48 h, read-out: GI; outline: as §1
MCF7 = assay: Growth inhibition of human MCF7 cells at 10 uM after 48 hrs by MTT assay relative to control; type: functional; details: MCF7, 48 h, read-out: GI; outline: as §1
[2] = molecular target: CDK2/Cyclin A2 (Homo sapiens) (UniProt P24941+P20248); assay: Inhibition of CDK2/cyclin A (unknown origin) at 0.5 uM using histone H1 as substrate after 30 mins in presence of [33P]-gamma-ATP by filter binding assay relative to control; type: protein-complex assay
Caco-2 = assay: Growth inhibition of human Caco2 cells at 10 uM after 48 hrs by MTT assay relative to control; type: functional; details: Caco-2, 48 h, read-out: GI; outline: as §1

Row | inhibition [1] [%] | inhibition [2] [%] | SMILES | inhibition of growth at 10 µM (HL-60) [%] | inhibition of growth at 10 µM (MIA PaCa-2) [%] | inhibition of growth at 10 µM (PC-3) [%] | inhibition of growth at 10 µM (MCF7) [%] | inhibition of growth at 10 µM (Caco-2) [%]
1 | 0 | 10 | Cc1cc(=O)c2c(O)cc(OCc3ccccc3)c([C@H]3CCN(C)C[C@H]3O)c2o1 | 24 | 14 | 41 | 1 | 18
2 | 29 | 0 | Cc1oc2c([C@H]3CCN(C)C[C@H]3O)c(O)cc(O)c2c(=O)c1C(O)c1ccccc1Br (some centres undefined) | 52 | 10 | 45 | 21 | 7
3 | 0 | 10 | Cc1cc(=O)c2c(O)cc(O)c([C@H]3CCN(C)C[C@H]3OC(=O)c3ccco3)c2o1 | 22 | 13 | 23 | 20 | 33
4 | 2 | 0 | CCOc1ccc(Br)c(C(O)c2c(C)oc3c([C@H]4CCN(C)C[C@H]4O)c(O)cc(O)c3c2=O)c1 (some centres undefined) | 2 | 4 | 0 | 9 | 5
5 | 4 | 0 | CCN(CC)Cc1c(O)c([C@H]2CCN(C)C[C@H]2O)c2oc(C)cc(=O)c2c1O | 47 | 27 | 2 | 24 | 17
6 | 0 | 7 | Cc1oc2c([C@H]3CCN(C)C[C@H]3O)c(O)cc(O)c2c(=O)c1C(O)c1csc([N+](=O)[O-])c1 (some centres undefined) | 45 | 41 | 0 | 20 | 3
7 | 13 | 13 | Cc1oc2c([C@H]3CCN(C)C[C@H]3O)c(O)cc(O)c2c(=O)c1C(O)c1ccc(F)cc1 (some centres undefined) | 30 | 17 | 0 | 9 | 11
8 | 0 | 0 | Cc1cc(=O)c2c(O)c(CN3CCOCC3)c(O)c([C@H]3CCN(C)C[C@H]3O)c2o1 | 8 | 4 | 21 | 22 | 11
9 | 5 | 0 | Cc1cc(=O)c2c(O)cc(OCc3ccc([N+](=O)[O-])cc3)c([C@H]3CCN(C)C[C@H]3O)c2o1 | 14 | 12 | 23 | 39 | 14
10 | 2 | 0 | Cc1cc(=O)c2c(O)c(CN3CCN(C)CC3)c(O)c([C@H]3CCN(C)C[C@H]3O)c2o1 | 15 | 6 | 0 | 10 | 30
11 | 4 | 0 | Cc1oc2c([C@H]3CCN(C)C[C@H]3O)c(O)cc(O)c2c(=O)c1C(O)c1cccc(Cl)c1 (some centres undefined) | 22 | 2 | 31 | 5 | 4
12 | 0 | 3 | COc1ccc(C(O)c2c(C)oc3c([C@H]4CCN(C)C[C@H]4O)c(O)cc(O)c3c2=O)cc1Br (some centres undefined) | 23 | 3 | 0 | 41 | 0
13 | 10 | 2 | Cc1oc2c([C@H]3CCN(C)C[C@H]3O)c(O)cc(O)c2c(=O)c1C(O)c1cc(F)cc(F)c1 (some centres undefined) | 30 | 6 | 0 | 25 | 10
14 | 0 | 10 | COc1ccc(COc2cc(O)c3c(=O)cc(C)oc3c2[C@H]2CCN(C)C[C@H]2O)cc1 | 23 | 15 | 35 | 16 | 8
15 | 6 | 0 | Cc1cc(=O)c2c(O)c(CN3CCC(c4ccccc4)CC3)c(O)c([C@H]3CCN(C)C[C@H]3O)c2o1 | 26 | 16 | 22 | 23 | 21
16 | 10 | 10 | Cc1cc(=O)c2c(O)c(CN3CCCCC3)c(O)c([C@H]3CCN(C)C[C@H]3O)c2o1 | 32 | 14 | 14 | 15 | 22
17 | 0 | 0 | Cc1oc2c([C@H]3CCN(C)C[C@H]3O)c(O)cc(O)c2c(=O)c1C(O)c1c(F)cccc1Cl (some centres undefined) | 49 | 41 | 0 | 41 | 18
18 | 5 | 7 | Cc1cc(=O)c2c(O)c(CN3CCCC3)c(O)c([C@H]3CCN(C)C[C@H]3O)c2o1 | 38 | 28 | 10 | 12 | 22
19 | 0 | 2 | Cc1cc(=O)c2c(O)c(CN3CCN(C(=O)OC(C)(C)C)CC3)c(O)c([C@H]3CCN(C)C[C@H]3O)c2o1 | 13 | 6 | 1 | 16 | 21
20 | 0 | 4 | Cc1cc(=O)c2c(O)c(CN3CCC(Cc4ccccc4)CC3)c(O)c([C@H]3CCN(C)C[C@H]3O)c2o1 | 28 | 18 | 16 | 17 | 21
21 | 0 | 5 | CCOC(=O)N1CCN(Cc2c(O)c([C@H]3CCN(C)C[C@H]3O)c3oc(C)cc(=O)c3c2O)CC1 | 16 | 4 | 1 | 31 | 18
22 | 8 | 6 | Cc1oc2c([C@H]3CCN(C)C[C@H]3O)c(O)cc(O)c2c(=O)c1C(O)c1ccc([N+](=O)[O-])cc1 (some centres undefined) | 0 | 2 | 24 | 4 | 5
